Reference: ChEMBL document CHEMBL4699492, “Discovery of Novel Pyrazolo[3,4-b] Pyridine Derivatives with Dual Activities of Vascular Remodeling Inhibition and Vasodilation for the Treatment of Pulmonary Arterial Hypertension” (J Med Chem, 2020)
Converted amounts (≈) assume the structure as drawn. The source made the active and inactive calls. No cut-off for these calls is given here.

How the values were obtained:
[1] = Solubility of compound in water at pH 3.5; type: physicochemical; conditions: buffer
[2] = molecular target: T1, AMP-activated protein kinase, AMPK (Homo sapiens) (UniProt P54646+O43741+P54619+Q9UGJ0+Q9Y478+Q13131+Q9UGI9); assay: Inhibition of AMPK in TGFbeta-induced HPASMC assessed as reduction in cell migration measured after 24 hrs by wound healing assay; type: tissue-based; conditions: Pulmonary Artery Smooth Muscle Cells, dose microM 5-10, time 24.0 hrs
In short: (§1)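 Wound-healing assay. 5 × 10^4 cells were seeded per well and grown 24 h to near confluence. The monolayer was scratched with a pipette tip and washed with PBS. Cells were then kept in 1% FBS medium with TGF-β (10 ng/mL) or under hypoxia (1% O2, 5% CO2, 94% N2), alone or with compound. Migration ran 24 h at 37 °C, imaged at 0 and 24 h. Mean ± SD from three independent experiments.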

[3] = Solubility of compound in water at pH 7.3; type: physicochemical; conditions: buffer
[4] = Antiproliferative activity against HPASMC measured after 48 hrs under hypoxic condition by CCK8 assay; type: functional, tissue-based; conditions: Homo sapiens, Pulmonary Artery Smooth Muscle Cells
In short: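 HPASMCs were grown in high-glucose D-MEM with 20% FBS, and HLF1 in D-MEM/F-12 (1:1) with 10% FBS. Cells were seeded for exponential growth, then exposed to a range of compound concentrations for 48 h at 37 °C under hypoxia (1% O2, 5% CO2, 94% N2). CCK-8 was added for 4 h and absorbance read at 490 nm. IC50 came from dose-response curves averaged over three independent experiments.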

Aorta = assay: Vasodilating activity in Sprague-Dawley rat aortic rings assessed as reduction in phenylephrine-induced contractions; type: functional, tissue-based
In short: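 Thoracic aorta from male SD rats (250-280 g) anesthetized with chloral hydrate, cut into 4 mm rings. Rings held in Krebs-Henseleit at 37 °C gassed with 95% O2/5% CO2, under 2 g resting tension, equilibrated 60 min, and precontracted with 10^-7 M phenylephrine. Cumulative concentrations of 3×10^-9 to 10^-6 M (final) applied. Percent relaxation of the initial contraction taken at 1 µM, and EC50 derived.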

Rattus norvegicus [5] = assay: Inhibition of vascular remodeling activity in Sprague-Dawley rat model of hypoxia-induced pulmonary artery hypertension assessed as right ventricular systolic pressure at 10 mg/kg, po administered daily for 2 weeks by catheter method (reference value: 26.2 mmHg); type: functional
[6] = Effect on total Smad2/3 level in lungs of Sprague-Dawley rat model of hypoxia-induced pulmonary artery hypertension at 10 mg/kg, po administered daily for 2 weeks by Western blot analysis; type: ADME, organism-based; conditions: in vivo, 336 h
In short: (§2)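 Hypoxic PAH model in male SD rats (160-200 g) kept at 10% O2 for 4 weeks. Oral dosing at 10 mg/kg daily for 14 days, suspended in 0.5% CMC-Na; control and hypoxia groups received vehicle only. Lungs homogenized in RIPA with protease and phosphatase inhibitors. 30 µg protein run on 10% SDS-PAGE, then PVDF blotting, with β-actin as loading reference. Three independent runs.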

[7] = Half life in human liver microsomes at 1.5 uM preincubated for 5 mins followed by NADPH addition and measured up to 45 mins by LC-MS/MS analysis; type: ADME, Microsome; conditions: time <=50 min
In short: (§3)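 Liver microsomes (0.75 mg/mL), human or SD rat, in 0.1 M potassium phosphate pH 7.4 with 3.0 mM MgCl2 and 1.5 µM compound, run in duplicate. After 5 min preincubation at 37 °C, reaction started with 3 mM NADPH. Quenched at 0, 5, 15, 30 and 45 min with ice-cold acetonitrile containing internal standard. Ketanserin served as positive control and a no-NADPH buffer incubation as negative control. LC-MS/MS read-out.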

[8] = Protein binding in human plasma; type: ADME, cell-free; conditions: read-out: PPB (converted)
Homo sapiens = organism: Homo sapiens; assay: Inhibition of CaMKKbeta phosphorylated recombinant human AMPK alpha1/beta1/gamma1 using 1-biotin as substrate incubated for 60 mins by HTRF assay; conditions: time 1.0 hrs
In short: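 Kinase reaction with 0.16 µM STK substrate 1-biotin, 0.8 mmol DTT, 4 mmol MgCl2, 4 µM ATP and compound, started by adding 1 ng/µl CaMKKβ-prephosphorylated AMPK (α1β1γ1). Ran 1 h at 37 °C, then Eu3+-cryptate STK antibody plus 57.5 nmol/L XL-665 for 1 h at room temperature. Activity read as the 665/620 ratio ×10000. Curves averaged from three independent experiments.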

Rattus norvegicus [9] = assay: Inhibition of vascular remodeling activity in Sprague-Dawley rat model of hypoxia-induced pulmonary artery hypertension assessed as reduction in alpha-SMA expression in lungs at 10 mg/kg, po administered daily for 2 weeks by Western blot analysis; type: functional, organism-based
In short: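 Lungs came from hypoxic SD rats (10% O2, 4 weeks) dosed orally at 10 mg/kg daily for 14 days. Tissue was homogenised in RIPA buffer with protease and phosphatase inhibitors. 30 µg of protein was run on 10% SDS-PAGE and transferred to PVDF. Blots were probed overnight at 4 °C with anti-α-SMA (1:1000) and anti-β-actin (1:2000) and detected by fluorescence.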

[10] = tested on: Pulmonary Artery Smooth Muscle Cells; assay: Stimulation of sGC in HPASMC assessed as increase in intracellular cGMP level at 100 uM measured after 1 hr in presence of PDE5 inhibitor IBMX and sGC inhibitor ODQ by cGMP-d2/europium cryptate reagent based HTRF assay; type: tissue-based; conditions: Homo sapiens
In short: (§4)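 HPASMCs were suspended at 100,000 cells/mL in PBS with 0.2% BSA, with or without 10 µM ODQ. Compounds were added as a 6-point, 10-fold dilution series; the top 2× stock was 200 µM. Incubation was 1 h at room temperature, in triplicate. cGMP-d2 in lysis buffer and europium cryptate were then added for 1 h before HTRF reading. Three independent experiments.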

[11] = molecular target: T1, AMP-activated protein kinase, AMPK (Homo sapiens); assay: Inhibition of AMPK in TGFbeta-induced HLF1 cells assessed as reduction in cell migration measured after 24 hrs by wound healing assay; type: cell-based; conditions: dose microM 5-10, time 24.0 hrs; in short: as §1
[12] = Protein binding in rat plasma; type: ADME, cell-free; conditions: read-out: PPB (converted)
Rattus norvegicus [13] = assay: Inhibition of vascular remodeling activity in Sprague-Dawley rat model of hypoxia-induced pulmonary artery hypertension assessed as reduction in TGFbeta expression in lungs at 10 mg/kg, po administered daily for 2 weeks by Western blot analysis; type: functional, organism-based; in short: as §2
[14] = tested on: Pulmonary Artery Smooth Muscle Cells; assay: Stimulation of sGC in HPASMC assessed as increase in intracellular cGMP level at 100 uM measured after 1 hr in absence of PDE5 inhibitor IBMX by cGMP-d2/europium cryptate reagent based HTRF assay relative to control; type: tissue-based; conditions: Homo sapiens; in short: as §4
Rattus norvegicus [15] = assay: In vivo stimulation of sGC in Sprague-Dawley rat model of hypoxia-induced pulmonary artery hypertension assessed as increase in phosphorylation levels of VASP in lungs at 10 mg/kg, po administered daily for 2 weeks by Western blot analysis; type: functional, organism-based
[16] = Half life in Sprague-Dawley rat liver microsomes at 1.5 uM preincubated for 5 mins followed by NADPH addition and measured up to 45 mins by LC-MS/MS analysis; type: ADME, Microsome; conditions: time <=50 min; in short: as §3

- solubility [1]: 0.028 µg/mL (≈ 0.064 µM)
- inhibition [2]: Dose-dependent effect
- solubility [3]: 0.034 µg/mL (≈ 0.0777 µM)
- EC50 (Aorta): 0.29 µM
- half-life at 1.5 µM [7]: 2.08 h
- fraction unbound [8]: 0.002
- inhibition (Homo sapiens): Dose-dependent effect
- inhibition [11]: Dose-dependent effect
- fraction unbound [12]: 0.007
- half-life at 1.5 µM [16]: 0.167 h
SMILES: Cc1ccccc1COc1nc2c(cc1-c1nc(N)cc(N)n1)c(C)nn2-c1ccccc1
- IC50 [4]: 20.8 µM
- Activity (Rattus norvegicus [5]): 22 mmHg
- Activity [6]: Non-Toxic
- inhibition (Rattus norvegicus [9]): Active
- Activity [10]: inactive
- inhibition (Rattus norvegicus [13]): Active
- Activity [14]: 5%
- Activity (Rattus norvegicus [15]): Active
